The list is not random: actives were taken first. Their share in the collection is about 1.9%.
Rpn11 inh – inhibitors of human proteasome Rpn11; O00487; 360,000 compounds, 0.59% hits; inhibition, % at 20 µM; human 26S proteasome, Ub4-pepOG fluorescence polarization; 20S core pre-blocked with epoxomicin; AID 588493;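 active means inhibition at 20 µM, scaled to each plate's controls, above about 33%, limit read from the data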
Rin1-Abl PPI inh – inhibitors of human Rin1-Abl protein interaction. TR-FRET Rin1/Abl binding, biochemical. inhibition, % at 7.35 µM. 360,000 compounds, 0.4% hits; in the data active means inhibition above about 5%, passing the limit was not always enough
NadD inh – blocks S. aureus nicotinate mononucleotide adenylyltransferase | purified NadD enzyme, colorimetric absorbance read-out | inhibition, % at 20 µM | 360,000 compounds, 0.78% hits | AID 602399; in the data active means inhibition above about 26%
Xi reactivation – X-chromosome reactivation activator. XiGFP mouse fibroblasts, % GFP-positive cells imaging, 3 d; cells co-treated with 5-aza-dC sensitizer; scaled so ellipticine positive control = 100%. activation, % at 7.58 µM. 360,000 compounds, 0.055% hits;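 active means mean normalized replicate activation at least 10% and every replicate at or above 10%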
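Material: SV40-immortalized XiGFP fibroblast cells, line 68-5-11 | Buffer or medium: DMEM containing 5-aza-dC | Dosing: One concentration, pinned | Times: 3 d treatment, 15 min room-temperature fixation | Controls: Ellipticine 6 µM positive control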
ABHD5 PLIN5 PPI – inhibitors of human ABHD5-perilipin-5 interaction | Q00G26+Q8WTS1 | Split G. princeps luciferase complementation, luminescence, 4 h | inhibition, % at 4 µM | 360,000 compounds, 0.78% hits | AID 602281;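 active means inhibition above the mean inhibition across every tested compound plus 3 SD, cut at about 22% in these data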
NadD inh conf – confirmation of Staphylococcus aureus NadD inhibitors; shares compounds with NadD inh; purified S. aureus NadD, colorimetric enzyme assay; inhibition, % at 20 µM; 2,000 compounds, 13% hits; AID 624309; in the data active means inhibition mostly above about 42%, no sharp cut-off; inactive means mostly below about 42%
Numbers stand for hits.

CCOc1ccc(C2C(C(=O)Nc3ccccc3)=C(C)N=c3s/c(=C/c4cccc(OCC(=O)O)c4)c(=O)n32)cc1 (stereo unspecified) was read as Rpn11 inh inactive, Rin1-Abl PPI inh inactive, NadD inh 33, Xi reactivation inactive, ABHD5 PLIN5 PPI inactive and NadD inh conf inactive.
For Cc1ccc(NC(=O)CN2C(=O)S/C(=C\c3ccc(OCC(=O)O)c(Br)c3)C2=O)cc1 the results were Rpn11 inh inactive, Rin1-Abl PPI inh inactive, NadD inh inactive, Xi reactivation inactive and ABHD5 PLIN5 PPI inactive.
`C/C(=N\NC(=O)c1cccc(N/N=C(\C)c2ccc([N+](=O)[O-])cc2)c1)c1ccc([N+](=O)[O-])cc1` gave Rpn11 inh inactive, Rin1-Abl PPI inh inactive, NadD inh 33, Xi reactivation inactive, ABHD5 PLIN5 PPI inactive and NadD inh conf inactive.
Screening CNC(=O)c1cc2cccc(OC)c2oc1=O returned Rpn11 inh inactive, Rin1-Abl PPI inh inactive, NadD inh inactive and ABHD5 PLIN5 PPI inactive.
O=c1[nH]c(C2CCN(S(=O)(=O)c3ccc(C(F)(F)F)cc3)CC2)nc2c1nnn2Cc1cccc(F)c1 was read as Rpn11 inh inactive, Rin1-Abl PPI inh inactive, NadD inh 31, Xi reactivation inactive, ABHD5 PLIN5 PPI inactive and NadD inh conf inactive.
Clc1ccc(-c2ccc(-c3nn4c(-c5ccco5)nnc4s3)o2)cc1 was read as Rpn11 inh inactive, Rin1-Abl PPI inh inactive, NadD inh 35, ABHD5 PLIN5 PPI inactive and NadD inh conf inactive.
For CC1=C(C(=O)OC(C)C)C(c2ccc(Cl)cc2)n2c(sc(=Cc3ccc(OCC(=O)O)cc3)c2=O)=N1 (stereo unspecified) the results were Rin1-Abl PPI inh inactive, NadD inh 30, Xi reactivation inactive, ABHD5 PLIN5 PPI inactive and NadD inh conf inactive.
`O=C(N/N=C/c1ccc(Cl)c([N+](=O)[O-])c1)c1cc(-c2ccccc2)nc2ccccc12` gave Rpn11 inh inactive, Rin1-Abl PPI inh inactive, NadD inh inactive, Xi reactivation inactive and ABHD5 PLIN5 PPI inactive.
Screening C[C@@H]1CN([C@@H](C)CO)C(=O)Cc2cc(NC(=O)CCCCCC(=O)Nc3ccccc3N)ccc2O[C@H]1CN(C)C returned Xi reactivation inactive.
Screening CCCNC(=O)N1CCC2(CC1)CN(C(C)=O)[C@@H](CO)c1c2c2ccc(OC)cc2n1C returned Xi reactivation inactive.
[O-]/C(=C(\C(=S)Nc1ccccc1F)[n+]1ccccc1)c1ccc(-c2ccccc2)cc1 was read as Rpn11 inh inactive, Rin1-Abl PPI inh inactive, NadD inh 31, Xi reactivation inactive, ABHD5 PLIN5 PPI inactive and NadD inh conf inactive.
Screening COc1ccc(/C=N\NS(=O)(=O)c2ccc(Br)cc2)cc1COc1ccccc1[N+](=O)[O-] returned Rpn11 inh inactive, Rin1-Abl PPI inh inactive, NadD inh 46, ABHD5 PLIN5 PPI inactive and NadD inh conf inactive.
Cc1cccc2cc(/C=N/Nc3ccc(C(=O)O)cc3)c(Cl)nc12 was read as Rpn11 inh inactive, Rin1-Abl PPI inh inactive, NadD inh inactive, Xi reactivation inactive and ABHD5 PLIN5 PPI inactive.
COc1ccccc1-c1ccc2c(c1)O[C@H](CN(C)S(=O)(=O)c1ccc(F)cc1)[C@H](C)CN([C@H](C)CO)S2(=O)=O was read as Xi reactivation inactive.
For O=Cc1ccc(-c2nc3ccccc3s2)o1 the results were Rpn11 inh inactive, Rin1-Abl PPI inh inactive, NadD inh inactive, Xi reactivation inactive and ABHD5 PLIN5 PPI inactive.
For COc1ccc(-c2csc(NC(=O)CSc3nc(C)nc4sc(C(=O)O)c(C)c34)n2)cc1 the results were Rpn11 inh inactive, Rin1-Abl PPI inh inactive, NadD inh 30.2, Xi reactivation inactive, ABHD5 PLIN5 PPI inactive and NadD inh conf inactive.
`COc1ccc2c(C)c(Cl)c(=O)oc2c1` gave Rpn11 inh inactive, Rin1-Abl PPI inh inactive, NadD inh inactive and ABHD5 PLIN5 PPI inactive.
For CC(=O)Nc1ccc(NC(=S)NC(=O)c2cc3ccccc3o2)cc1 the results were Rpn11 inh inactive, Rin1-Abl PPI inh inactive, NadD inh inactive, Xi reactivation inactive and ABHD5 PLIN5 PPI inactive.
`Cc1ccc(-c2cc(C(=O)N/N=C/c3ccc([N+](=O)[O-])o3)c3ccccc3n2)o1` gave Rpn11 inh inactive, Rin1-Abl PPI inh inactive, NadD inh 32, Xi reactivation inactive, ABHD5 PLIN5 PPI inactive and NadD inh conf inactive.
O=c1[nH]c(C2CCN(S(=O)(=O)c3ccc4c(c3)OCCO4)CC2)nc2c1nnn2Cc1c(F)cccc1Cl was read as Rpn11 inh inactive, Rin1-Abl PPI inh inactive, NadD inh 33, Xi reactivation inactive, ABHD5 PLIN5 PPI inactive and NadD inh conf inactive.
`Cc1cc(-c2csc(NC(=O)c3cc4ccccc4o3)n2)c(C)n1C` gave Rpn11 inh inactive, Rin1-Abl PPI inh inactive, NadD inh 36, ABHD5 PLIN5 PPI inactive and NadD inh conf inactive.
Screening CCOC(=O)c1c(NC(=O)CSc2nnc(-c3c[nH]c4ccccc34)n2CCOC)sc2c1CCCC2 returned Rpn11 inh inactive, Rin1-Abl PPI inh inactive, NadD inh 34, Xi reactivation inactive, ABHD5 PLIN5 PPI inactive and NadD inh conf inactive.
For CN(C)CC(=O)N[C@H]1C=C[C@@H](CC(=O)O)O[C@@H]1CO the results were Xi reactivation inactive.
For C[C@@H]1CN([C@H](C)CO)S(=O)(=O)c2ccc(C#Cc3ccncc3)cc2O[C@H]1CN(C)C(=O)C1CCC1 the results were Xi reactivation inactive.
Cc1cc(Br)cn2c(Cc3cccc(F)c3)c(-c3ccco3)nc12 was read as Xi reactivation inactive.
`C=CCn1c(C)cc(-c2csc(NC(=O)CCc3nc4ccccc4c(=O)[nH]3)n2)c1C` gave Rpn11 inh inactive, Rin1-Abl PPI inh inactive, NadD inh 52, Xi reactivation inactive, ABHD5 PLIN5 PPI inactive and NadD inh conf inactive.
Screening COCC#Cc1cnc2c(c1)C(=O)N([C@H](C)CO)C[C@H](C)[C@H](CN(C)S(C)(=O)=O)O2 returned Xi reactivation inactive.
`COc1ccc(Cl)cc1C(=O)NNC(=S)NC(=O)c1cc(-c2ccccc2)nc2ccccc12` gave Rpn11 inh inactive, Rin1-Abl PPI inh inactive, NadD inh 61, ABHD5 PLIN5 PPI inactive and NadD inh conf inactive.
`CO[C@@H]1CN(C)C(=O)c2ccc(NS(=O)(=O)c3cn(C)cn3)cc2OC[C@H](C)N(C)C[C@@H]1C` gave Xi reactivation inactive.

Screens from PubChem BioAssay.
